Screens: PubChem BioAssay, Johns Hopkins Ion Channel Center
hERG rescue = shields human hERG channel from block by proarrhythmic agents; Q12809; CHO-hERG, FluxOR thallium flux, dofetilide IC70 present; activation (rescue from dofetilide block), less the hit threshold, % at 10 µM; 310,000 tested, 0.51% active;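 active means activation above the mean of controls blocked by dofetilide plus 5 SD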;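 further: thallium influx through hERG after potassium depolarization seen as dye fluorescence rise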
KCNQ1 act = potentiators or activators of human KCNQ1 potassium channel. B-score at 10 µM. 310,000 tested, 0.35% active. P51787. CHO-K1 KCNQ1, thallium flux FluxOR fluorescence; stronger effect = higher value;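 active means fluorescence ratio B-score, a plate-corrected score, at least three library SD, with initial intensity B-score within 5 SD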
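Schedule – 37 °C overnight plating, 90-min dark dye load, 20-min compound pretreatment · System – stable KCNQ1 CHO-K1 line · Probe or stimulus – thallium- and potassium-containing depolarizing buffer · Measured by – kinetic FluxOR fluorescence, 10 s baseline plus 110 s post-stimulus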
KCNQ1 inh = human KCNQ1 channel inhibition; P51787; CHO-K1 KCNQ1, FluxOR thallium flux fluorescence; stronger effect = higher value; B-score at 10 µM; 310,000 tested, 1.3% active;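 active means compounds whose thallium flux B-score, printed positive for inhibition, exceeds three library SD while starting fluorescence stays within three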;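 further: channel opened by potassium depolarization with thallium stimulus after 20 min compound exposure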
KCNK3 block = human KCNK3 channel inhibition, primary screen. O14649. CHO-KCNK3 thallium flux, FluxOR fluorescence; stronger effect = lower value. B-score at 10 µM. 340,000 tested, 0.84% active. AID 602410;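 active means B-score under library mean minus 4 SD, starting fluorescence ratio at most library mean plus 5 SD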;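 further: more negative B-score means stronger inhibition of thallium flux through KCNK3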
Kir21 block = blocks the mouse Kir2.1 inward-rectifier potassium channel; B-score at 10 µM; P35561; HEK293-Kir2.1, FluxOR thallium flux fluorescence; stronger effect = lower value; 310,000 tested, 0.85% active;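 active means fluorescence ratio B-score at or below minus 3 SD of library scores, with starting-brightness B-score within 2 SD, cut at about -4.2 in these data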;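 further: channel flux triggered by added potassium and thallium sulfate stimulus; B-score of peak minus minimum fluorescence over baseline after thallium stimulus; more negative B-score means stronger Kir2.1 block with less thallium influx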
KCNK9 inh = blocks the human KCNK9 two-pore domain potassium channel | Q9NPC2 | HEK293 KCNK9, FluxOR thallium flux fluorescence; stronger effect = lower value | B-score at 10 µM | 310,000 tested, 1.2% active | AID 488922;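 active means ratio B-score over 3 SD below the library mean, with starting fluorescence within 5 SD of its mean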;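 further: negative B-score means less thallium flux so channel inhibition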
* hit, by the source's call; i = inactive; . = no result shown. A selection: hits, their analogues and other compounds. The true share with any hit is near 3.7%.

SMILES	hERG rescue	KCNQ1 act	KCNQ1 inh	KCNK3 block	Kir21 block	KCNK9 inh
CCc1cc(C(=O)Nc2nc(-c3ccccn3)cs2)sc1C	.	.	.	-9.2*	.	.
Cc1cc(C)cc(OCC(=O)NNC(=O)CCC(=O)NCc2ccccc2)c1	-6	i	i	i	1.8	i
COc1ccccc1-c1cnnc(N/N=C/c2ccc(-c3cccc(Br)c3)o2)n1	-6	i	i	i	-3.1	-6.8*
O=C(Nc1cccc(-c2nc3ccccc3[nH]2)c1)c1ccco1	-37	i	i	i	0.69	-6.9*
CC1CC1c1ccc(/C=C(\C#N)C(=O)Nc2ccccc2Cl)o1 (stereo unspecified)	-13	i	i	i	-0.24	i
CC(Nc1nc(-c2ccccc2F)nc2ccccc12)c1ccccc1 (stereo unspecified)	-8	i	i	i	-0.54	-7.5*
